Assay results from ChEMBL document CHEMBL5715960, “Epigenetic Co-Deregulation of EZH2/TET1 is a Senescence-Countering, Actionable Vulnerability in Triple-Negative Breast Cancer” (Theranostics, 2019).
Calls of active or inactive are those of the source. No cut-off for these calls is given here.

Tests used:
[1] = system: MDA-MB-436; experiment: Induction of cell cycle arrest in human MDA-MB-436 cells assessed as accumulation of cells at G1 phase measured at 2 uM by BrdU/PI staining based flow cytometric analysis (reference value: 48.3%); format: functional
[2] = system: MDA-MB-231; experiment: Antiproliferative activity in human MDA-MB-231 cells expressing shTET1 assessed as increase in SA-beta-gal positive cells by SA-beta-gal staining analysis (reference value: 9+/-1.5%); format: functional
[3] = system: MDA-MB-231; experiment: Antiproliferative activity against human MDA-MB-231 cells at 0.5 to 2 uM for 2 days by Guava viacount assay; format: functional, cell-based; settings: dose 0.5-2 µM, time 2.0 day
In short: (§1)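 Cells plated at 2 × 10^4 (24-well) or 1 × 10^5 (12-well), exposed to a range of GSK343 concentrations for 2 days against DMSO solvent control; cell number and viability read by Guava ViaCount flow cytometry, relative to DMSO. Triplicate; mean ± SD.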

[4] = system: MDA-MB-436; experiment: Induction of cell cycle arrest in human MDA-MB-436 cells assessed as accumulation of cells at S phase measured at 2 uM by BrdU/PI staining based flow cytometric analysis (reference value: 39.5%); format: functional
[5] = system: MDA-MB-361; experiment: Antiproliferative activity in human MDA-MB-361 cells assessed as increase in SA-beta-gal positive cells at 2 uM for 5 days by SA-beta-gal staining analysis; format: toxicity, cell-based; settings: mda-mb-361, 120 h, time 5 day
In short: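 GSK343 2 µM or DMSO for 5 days, then chromogenic SA-β-gal staining and counting of positive cells. Triplicate; mean ± SD.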

[6] = system: MDA-MB-231; experiment: Effect on human MDA-MB-231 cells expressing shTET1 assessed as increase in p53 cascade by immunoblot analysis; format: functional, cell-based
[7] = system: MDA-MB-453; experiment: Antiproliferative activity against human MDA-MB-453 cells assessed as increase in cell death at 10 uM for 2 days by Guava viacount assay; format: functional, cell-based; settings: time 2.0 day; in short: as §1
[8] = system: MDA-MB-231; experiment: Antiproliferative activity against human MDA-MB-231 cells assessed as downregulation of PCNA by immunoblot analysis; format: functional, cell-based
In short: (§2)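 Cells exposed to GSK343 at 2 µM (standard level unless stated otherwise), lysed and immunoblotted; α-tubulin and total H3 as loading controls.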

[9] = system: MDA-MB-436; experiment: […] in human MDA-MB-436 cells xenografted in Crl:NU-Foxn1-nu/nu mouse […] administered at 5 mg/kg, ip in presence of adriamycin treated for 21 days by SA-beta-gal staining analysis; format: functional, organism-based; settings: time 21.0 day
In short: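 SA-β-gal staining of xenograft tumors. Twice-weekly intraperitoneal GSK343 5 mg/kg, adriamycin 1 mg/kg, the combination, or DMSO, started at a tumor volume of about 50 mm3 and continued for 21 days.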

[10] = system: BT-474; experiment: Cytotoxicity against human BT-474 cells assessed as increase in cell death at 10 uM for 2 days by Guava viacount assay; format: toxicity, cell-based; settings: bt-474, 48 h, time 2 day; in short: as §1
[11] = system: MCF7; experiment: Effect on human MCF7 cells assessed as increase in global 5hmc level by dot analysis; format: functional, cell-based
In short: (§3)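 Global 5hmC measured by dot blot on genomic DNA from cells given GSK343 or carrying EZH2 knock-down, with DMSO or scrambled shRNA as controls. DNA denatured in 0.1 M NaOH at 99 °C for 5 min, then neutralized with ammonium sulfate pH 7.0. 5 µg spotted, UV-crosslinked, probed with anti-5hmC for 1 h at room temperature, ECL detection, dot intensity quantified. Mean ± SD.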

[12] = system: MDA-MB-231; experiment: In vivo activation of p53 expression in Crl:NU-Foxn1-nu/nu mouse xenografted with human MDA-MB-231 cells at 5 mg/kg, ip in presence of adriamycin treated for 21 days; format: functional, organism-based; settings: time 21.0 day
[13] = system: MCF7; experiment: Effect on human MCF7 cells assessed as decrease in H3K27me3 level at 2 uM in presence of adriamycin by immunoblot analysis; format: functional, cell-based
In short: (§4)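 Immunoblot of MDA-MB-231 and MCF7 lysates after 0.005 µg/ml adriamycin with or without 2 µM GSK343, or DMSO. α-Tubulin and total H3 used as loading controls.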

[14] = system: BT-474; experiment: Antiproliferative activity against human BT-474 cells assessed as increase in global H3K9me3 expression level by immunoblot analysis; format: toxicity, cell-based; in short: as §2
[15] = system: MDA-MB-231; experiment: Effect on human MDA-MB-231 cells assessed as increase in global 5hmc level by dot analysis; format: functional, cell-based; in short: as §3
[16] = system: MCF7; experiment: Effect on human MCF7 cells assessed as increase in TET3 transcription by qRT-PCR analysis; format: functional, cell-based
In short: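 qRT-PCR of TET1, TET2 and TET3 transcripts in breast cancer cells exposed to GSK343 (2 µM unless otherwise indicated), shown relative to DMSO-treated cells. Mean ± SD, triplicate unless stated.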

[17] = system: MDA-MB-436; experiment: Downregulation of EZH2 protein expression in human MDA-MB-436 cells at 2 uM for 2 days by immunoblot analysis; format: functional, cell-based; settings: time 2.0 day
[18] = system: MCF7; experiment: Upregulation of CDKN1A gene in human MCF7 cells at 2 uM by qRT-PCR analysis; format: functional, cell-based
In short: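 Relative transcript levels measured by qRT-PCR in cells treated with 2 µM inhibitor, normalised to DMSO-treated control cells. Triplicate experiments unless stated otherwise; mean ± SD reported; unpaired two-tailed Student's t-test at p < 0.05.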

[19] = system: BT-474; experiment: Cytotoxicity against human BT-474 cells at 0.5 to 2 uM for 2 days by Guava viacount assay; format: toxicity, cell-based; settings: bt-474, 48 h, dose 0.5-2 µM, time 2 day; in short: as §1
[20] = system: MCF7; experiment: Effect on human MCF7 cells assessed as increase in TET1 level at 2 uM in presence of adriamycin by immunoblot analysis; format: functional, cell-based; in short: as §4
[21] = system: MDA-MB-436; experiment: Downregulation of EZH2 transcription in human MDA-MB-436 cells at 2 uM for 2 days by immunoblot analysis; format: functional, cell-based; settings: time 2.0 day
[22] = system: SK-BR-3; experiment: Cytotoxicity against human SK-BR-3 cells at 0.5 to 2 uM for 2 days by Guava viacount assay; format: toxicity, cell-based; settings: sk-br-3, 48 h, dose 0.5-2 µM, time 2 day; in short: as §1
[23] = system: MDA-MB-231; experiment: Upregulation of […] signalling in human MDA-MB-231 cells at 2 uM for 2 days by immunoblot analysis; format: functional, cell-based; settings: time 2.0 day
[24] = system: MDA-MB-436; experiment: Induction of apoptosis in human MDA-MB-436 cells xenografted in Crl:NU-Foxn1-nu/nu mouse assessed as apoptotic cells in tumor administered at 5 mg/kg, ip in presence of adriamycin treated for 21 days by TUNEL staining analysis; format: functional, organism-based; settings: time 21.0 day
In short: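 TUNEL staining of xenograft tumor sections. Dosing started when tumors reached about 50 mm3: twice-weekly intraperitoneal GSK343 5 mg/kg, adriamycin 1 mg/kg, the combination, or DMSO solvent control, for 21 days.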

[25] = system: MDA-MB-231; experiment: Antiproliferative activity against human MDA-MB-231 cells assessed as increase in global H3K9me3 expression level by immunoblot analysis; format: functional, cell-based; in short: as §2
[26] = system: MDA-MB-436; experiment: Cytotoxicity against human MDA-MB-436 cells assessed as killing of cells at 2 uM in presence of adriamycin; format: functional, cell-based
In short: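 Viability after a range of adriamycin concentrations given alone or together with 2 µM GSK343, measured by Guava ViaCount; mean ± SD.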

[27] = system: MDA-MB-231; experiment: Effect on human MDA-MB-231 cells assessed as increase in TET1 protein level by qRT-PCR analysis

Question: Which Activity [1] does the source give for CCCc1cc(C)[nH]c(=O)c1CNC(=O)c1cc(-c2ccnc(N3CCN(C)CC3)c2)cc2c1cnn2C(C)C here?
Answer: 71.1%

Question: And the Activity [2]?
Answer: 12.3%

Question: What about the Activity [3] of the same molecule?
Answer: Active

Question: What about the Activity [4] of the same molecule?
Answer: 15.2%

Question: What about the Activity [5] of the same molecule?
Answer: Non-Toxic

Question: What about the Activity [6] of the same molecule?
Answer: inactive

Question: And the Activity [7]?
Answer: Active

Question: And the Activity [8]?
Answer: Active

Question: What about the Activity [9] of the same molecule?
Answer: Active

Question: What about the Activity [10] of the same molecule?
Answer: Non-Toxic

Question: What about the Activity [11] of the same molecule?
Answer: inactive

Question: What about the Activity [12] of the same molecule?
Answer: Active

Question: What about the Activity [13] of the same molecule?
Answer: inactive

Question: And the Activity [14]?
Answer: Non-Toxic

Question: And the Activity [15]?
Answer: Active

Question: And the Activity [16]?
Answer: inactive

Question: And the Activity [17]?
Answer: Active

Question: And the Activity [18]?
Answer: inactive

Question: And the Activity [19]?
Answer: Non-Toxic

Question: And the Activity [20]?
Answer: inactive

Question: What about the Activity [21] of the same molecule?
Answer: Active

Question: And the Activity [22]?
Answer: Non-Toxic

Question: And the Activity [23]?
Answer: Active

Question: And the Activity [24]?
Answer: Active

Question: And the Activity [25]?
Answer: Active

Question: What about the Activity [26] of the same molecule?
Answer: Active

Question: What about the Activity [27] of the same molecule?
Answer: Active
